Experimental data as given in ChEMBL document CHEMBL4014309, “Development of an Acrylate Derivative Targeting the NLRP3 Inflammasome for the Treatment of Inflammatory Bowel Disease” (J Med Chem, 2017).
Structures can show the parent of a compound that is named as a salt. The source made the active and inactive calls. No cut-off for these calls is given here.

What was measured:
[1] = Cytotoxicity against human THP1 cells assessed as reduction in cell viability after 72 hrs by MTT assay; format: cell-based; conditions: THP-1 cells, read-out: TC50
How it was run: (§1)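 Human THP-1 cells were exposed to 0.1–100 µM for 72 h, and viability was read by MTT. TC50 is the concentration that cuts viability by 50%; percent viable cells at 100 µM is also reported. Mean ± SEM of ≥3 experiments.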

[2] = target: NACHT, LRR and PYD domains-containing protein 3 (Mus musculus) (UniProt Q8R4B8); experiment: Inhibition of NLRP3 inflammasome in LPS-primed C57BL/6 mouse bone marrow derived macrophages assessed as reduction in ATP-induced IL-1beta production at 10 to 100 uM preincubated for 1 hr followed by stimulation with ATP measured after 30 mins by ELISA
NACHT, LRR and PYD domains-containing protein 3 (Mus musculus), sequence (Q8R4B8 whole entry, the tested form may be a part): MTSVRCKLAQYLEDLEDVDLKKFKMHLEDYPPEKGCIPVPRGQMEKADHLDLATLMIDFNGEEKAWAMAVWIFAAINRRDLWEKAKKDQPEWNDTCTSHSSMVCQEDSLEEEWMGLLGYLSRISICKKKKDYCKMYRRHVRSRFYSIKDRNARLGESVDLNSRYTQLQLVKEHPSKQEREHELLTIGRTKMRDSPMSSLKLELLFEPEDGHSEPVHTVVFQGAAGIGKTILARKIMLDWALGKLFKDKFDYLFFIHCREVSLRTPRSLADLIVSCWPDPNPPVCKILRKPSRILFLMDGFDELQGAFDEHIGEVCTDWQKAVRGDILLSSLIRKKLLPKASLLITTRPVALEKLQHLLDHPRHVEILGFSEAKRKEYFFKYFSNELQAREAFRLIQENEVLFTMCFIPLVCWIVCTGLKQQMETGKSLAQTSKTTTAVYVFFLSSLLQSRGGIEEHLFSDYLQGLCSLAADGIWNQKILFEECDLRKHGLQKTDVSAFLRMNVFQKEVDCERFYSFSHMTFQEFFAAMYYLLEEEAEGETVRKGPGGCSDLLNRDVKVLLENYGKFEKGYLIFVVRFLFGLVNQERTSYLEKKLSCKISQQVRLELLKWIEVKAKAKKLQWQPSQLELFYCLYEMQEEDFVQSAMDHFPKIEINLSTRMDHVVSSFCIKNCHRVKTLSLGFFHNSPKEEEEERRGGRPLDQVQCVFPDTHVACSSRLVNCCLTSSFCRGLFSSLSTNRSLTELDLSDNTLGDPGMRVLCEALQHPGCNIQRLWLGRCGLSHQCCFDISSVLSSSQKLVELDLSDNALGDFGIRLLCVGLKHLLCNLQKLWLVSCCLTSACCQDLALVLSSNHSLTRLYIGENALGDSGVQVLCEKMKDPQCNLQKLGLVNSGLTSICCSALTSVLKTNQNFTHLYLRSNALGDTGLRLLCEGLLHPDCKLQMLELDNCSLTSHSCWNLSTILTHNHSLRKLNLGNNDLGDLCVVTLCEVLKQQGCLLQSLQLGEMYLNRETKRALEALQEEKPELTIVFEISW
How it was run: (§2)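 C57BL/6 bone marrow macrophages, differentiated with 20% L-cell medium, were primed with LPS (1 µg/mL, 3 h). They were then exposed to compound or vehicle for 1 h and stimulated with ATP (5 mM, 30 min). IL-1β released into the medium was measured by ELISA.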

[3] = target: NACHT, LRR and PYD domains-containing protein 3 (Mus musculus) (UniProt Q8R4B8); experiment: Inhibition of NLRP3 inflammasome in LPS-primed C57BL/6 mouse bone marrow derived macrophages assessed as reduction in nigericin-induced pyroptosis at 10 to 100 uM preincubated for 1 hr followed by stimulation with ATP measured after 30 mins by LDH release assay
How it was run: (§3)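 Bone marrow macrophages from C57BL/6 mice, differentiated with 20% L-cell medium, primed with LPS (1 µg/mL, 3 h). Test agent or vehicle was added for 1 h, then ATP (5 mM, 30 min) or nigericin (10 µM, 30 min). IL-1β in the medium was measured by ELISA. LDH in the medium was measured colorimetrically as % of total cellular LDH.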

[4] = target: NACHT, LRR and PYD domains-containing protein 3 (Mus musculus) (UniProt Q8R4B8); experiment: Inhibition of NLRP3 inflammasome in LPS-primed C57BL/6 mouse bone marrow derived macrophages assessed as reduction in ATP-induced pyroptosis at 10 to 100 uM preincubated for 1 hr followed by stimulation with ATP measured after 30 mins by LDH release assay; how it was run: as §3
[5] = target: NACHT, LRR and PYD domains-containing protein 3 (Mus musculus) (UniProt Q8R4B8); experiment: Inhibition of NLRP3 inflammasome in LPS-primed C57BL/6 mouse bone marrow derived macrophages assessed as reduction in nigericin-induced IL-1beta production at 10 to 100 uM preincubated for 1 hr followed by stimulation with nigericin measured after 30 mins by ELISA; how it was run: as §3
[6] = Cysteamine reactivity of the compound in PBS assessed as second order rate constant for free cysteamine release at 250 uM and pH 7.4 after 90 mins by DTNB reagent based RP-UHPLC analysis
How it was run: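 Compound (250 µM) was mixed with equimolar cysteamine in pH 7.4 PBS containing 12.5% CH3CN at 37 °C. Free cysteamine was tracked with DTNB at several time points over 90 min. Second-order k2 came from 1/[CAM] = 1/[CAM]0 + kt, using 3–10 points per plot; mean ± SEM of ≥3 experiments.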

[7] = target: NACHT, LRR and PYD domains-containing protein 3 (Homo sapiens) (UniProt Q96P20); experiment: Inhibition of recombinant human NLRP3 ATPase assessed as hydrolysis of ATP at 100 uM preincubated for 15 mins followed by addition of ATP measured after 40 mins by ADP-Glo assay
NACHT, LRR and PYD domains-containing protein 3 (Homo sapiens), sequence (Q96P20 whole entry, the tested form may be a part): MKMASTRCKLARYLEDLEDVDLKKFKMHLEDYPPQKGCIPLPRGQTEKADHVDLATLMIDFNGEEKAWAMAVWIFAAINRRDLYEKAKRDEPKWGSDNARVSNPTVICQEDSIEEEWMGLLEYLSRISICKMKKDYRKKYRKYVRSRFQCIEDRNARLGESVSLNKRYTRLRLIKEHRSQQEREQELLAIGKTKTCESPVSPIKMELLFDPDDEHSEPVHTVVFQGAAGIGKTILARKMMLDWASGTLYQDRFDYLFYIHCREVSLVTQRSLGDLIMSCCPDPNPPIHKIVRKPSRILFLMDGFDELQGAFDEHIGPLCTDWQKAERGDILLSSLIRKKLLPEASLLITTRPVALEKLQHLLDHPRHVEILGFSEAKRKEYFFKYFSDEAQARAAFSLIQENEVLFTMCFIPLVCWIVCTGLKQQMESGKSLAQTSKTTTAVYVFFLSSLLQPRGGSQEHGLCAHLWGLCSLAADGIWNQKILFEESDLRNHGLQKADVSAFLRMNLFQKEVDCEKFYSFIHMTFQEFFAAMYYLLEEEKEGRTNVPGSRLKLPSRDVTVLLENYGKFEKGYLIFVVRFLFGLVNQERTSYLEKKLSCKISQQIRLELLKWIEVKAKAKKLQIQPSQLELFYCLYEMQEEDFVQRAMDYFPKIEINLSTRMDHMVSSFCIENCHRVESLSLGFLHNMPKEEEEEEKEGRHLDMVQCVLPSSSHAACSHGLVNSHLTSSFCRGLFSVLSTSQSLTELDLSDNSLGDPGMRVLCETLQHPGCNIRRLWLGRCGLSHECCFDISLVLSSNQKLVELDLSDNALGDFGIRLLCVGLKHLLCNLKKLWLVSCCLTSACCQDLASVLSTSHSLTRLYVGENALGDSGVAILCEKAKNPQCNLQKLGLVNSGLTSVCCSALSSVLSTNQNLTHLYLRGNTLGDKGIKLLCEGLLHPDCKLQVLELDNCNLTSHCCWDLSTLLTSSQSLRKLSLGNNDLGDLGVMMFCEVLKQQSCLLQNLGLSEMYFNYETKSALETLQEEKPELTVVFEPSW
How it was run: (§4)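 Human recombinant NLRP3 (0.105 µg) in 20 mM Tris-HCl pH 7.8, 133 mM NaCl, 20 mM MgCl2, 3 mM KCl, 0.56 mM EDTA, 0.5% DMSO. Compound (100 or 50 µM) was preincubated 15 min at 37 °C, then ATP (250 µM) was added for 40 min at 37 °C. ADP was read by ADP-Glo luminescence. Result is % inhibition vs vehicle; mean ± SEM, ≥3 experiments.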

[8] = Cytotoxicity against human THP1 cells assessed as cell viability at 100 uM after 72 hrs by MTT assay; format: cell-based; conditions: THP-1 cells, read-out: Activity; how it was run: as §1
[9] = target: NACHT, LRR and PYD domains-containing protein 3 (Homo sapiens) (UniProt Q96P20); experiment: Inhibition of NLRP3 in PMA-differentiated and LPS-primed human THP1 cells assessed as decrease in ATP-induced pyroptosis measured as LDH activity at 10 uM preincubated for 1 hr followed by ATP addition measured after 1 hr by colorimetric assay relative to control
How it was run: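 THP-1 cells were PMA-differentiated and LPS-primed, then pretreated with vehicle or compound (10 µM, 1 h). Pyroptosis was triggered with ATP (5 mM). LDH in supernatant was measured colorimetrically 1 h after ATP and expressed as percent decrease versus vehicle, mean ± SEM of ≥3 experiments.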

[10] = target: NACHT, LRR and PYD domains-containing protein 3 (Homo sapiens) (UniProt Q96P20); experiment: Inhibition of recombinant human NLRP3 ATPase assessed as hydrolysis of ATP at 50 uM preincubated for 15 mins followed by addition of ATP measured after 40 mins by ADP-Glo assay; how it was run: as §4
[11] = target: NACHT, LRR and PYD domains-containing protein 3 (Homo sapiens) (UniProt Q96P20); experiment: Inhibition of recombinant human NLRP3 ATPase assessed as hydrolysis of ATP preincubated for 15 mins followed by addition of ATP measured after 40 mins by ADP-Glo assay; how it was run: as §4
[12] = Metabolic stability in Sprague-Dawley rat liver microsomes at 100 uM after 2 hrs in presence of NADPH-generating system by UHPLC-MS analysis; format: ADME, microsome; conditions: read-out: Stability
How it was run: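 Rat liver microsomes (0.5 mg protein/mL) in 100 mM phosphate buffer pH 7.4 with NADPH-generating system, compound 100 µM final (≤2% DMSO), 37 °C, shaking, up to 120 min. Samples were taken at 0, 15, 30, 60 and 120 min and quenched with acetonitrile on ice. Analysis by UHPLC-MS; runs were also done without NADPH system. ≥3 independent repeats.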

[13] = tested on: Liver; experiment: Drug level in Sprague-Dawley rat liver microsomes treated with INF39 at 100 uM up to 2 hrs by UHPLC-MS analysis; format: ADME, microsome
[14] = target: NACHT, LRR and PYD domains-containing protein 3 (Homo sapiens) (UniProt Q96P20); experiment: Irreversible inhibition of His-FLAG- tagged NLRP3-ATPase (unknown origin) at 100 uM preincubated for 55 mins followed by compound wash-out and ATP addition measured after 40 mins by ADP-Glo assay
How it was run: (§5)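 His-FLAG NLRP3 (105 ng/well) captured on anti-FLAG-coated, BSA-blocked wells for 3 h at 4 °C. Compound (100 µM final, 2% DMSO) preincubated 55 min at 37 °C. Wells were washed three times (or not washed), then ATP (250 µM) was added for 40 min at 37 °C. ADP was read by ADP-Glo. Equal protein loading was checked by anti-His ELISA.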

[15] = target: NACHT, LRR and PYD domains-containing protein 3 (Homo sapiens) (UniProt Q96P20); experiment: Irreversible inhibition of His-FLAG- tagged NLRP3-ATPase (unknown origin) at 100 uM preincubated for 55 mins followed by ATP addition measured after 40 mins by ADP-Glo assay; how it was run: as §5
[16] = target: serum albumin (Homo sapiens, UniProt P02768); experiment: Binding affinity to human serum albumin after 5 mins by RP-UHPLC analysis; format: ADME; conditions: read-out: PB (converted)
serum albumin, sequence (P02768 whole entry, the tested form may be a part): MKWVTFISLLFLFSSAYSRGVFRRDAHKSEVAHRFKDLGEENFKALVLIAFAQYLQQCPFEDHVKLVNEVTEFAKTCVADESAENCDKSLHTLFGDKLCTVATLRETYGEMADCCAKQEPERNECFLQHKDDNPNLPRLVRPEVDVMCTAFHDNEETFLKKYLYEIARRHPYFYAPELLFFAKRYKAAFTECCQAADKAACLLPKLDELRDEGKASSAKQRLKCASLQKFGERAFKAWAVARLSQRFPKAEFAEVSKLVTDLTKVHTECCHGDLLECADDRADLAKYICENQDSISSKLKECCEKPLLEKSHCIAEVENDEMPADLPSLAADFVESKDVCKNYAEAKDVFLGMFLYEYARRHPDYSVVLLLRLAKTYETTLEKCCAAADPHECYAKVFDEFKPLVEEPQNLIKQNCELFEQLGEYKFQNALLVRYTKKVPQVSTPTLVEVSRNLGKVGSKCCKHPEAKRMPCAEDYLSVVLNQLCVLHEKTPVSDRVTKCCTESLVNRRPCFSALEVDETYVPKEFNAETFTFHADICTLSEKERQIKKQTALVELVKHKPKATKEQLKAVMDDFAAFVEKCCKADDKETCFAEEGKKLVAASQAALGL

[17] = target: NACHT, LRR and PYD domains-containing protein 3 (Mus musculus) (UniProt Q8R4B8); experiment: Inhibition of NLRP3 inflammasome in LPS-primed C57BL/6 mouse bone marrow derived macrophages assessed as reduction in ATP-induced IL-1beta production at 1 to 100 uM preincubated for 1 hr followed by stimulation with ATP measured after 30 mins by ELISA; how it was run: as §2
[18] = target: NACHT, LRR and PYD domains-containing protein 3 (Mus musculus) (UniProt Q8R4B8); experiment: Inhibition of NLRP3 inflammasome in LPS-primed C57BL/6 mouse bone marrow derived macrophages assessed as reduction in nigericin-induced pyroptosis at 1 to 100 uM preincubated for 1 hr followed by stimulation with ATP measured after 30 mins by LDH release assay; how it was run: as §3
[19] = target: NACHT, LRR and PYD domains-containing protein 3 (Mus musculus) (UniProt Q8R4B8); experiment: Inhibition of NLRP3 inflammasome in LPS-primed C57BL/6 mouse bone marrow derived macrophages assessed as reduction in nigericin-induced IL-1beta production at 1 to 100 uM preincubated for 1 hr followed by stimulation with nigericin measured after 30 mins by ELISA; how it was run: as §3
[20] = target: NACHT, LRR and PYD domains-containing protein 3 (Mus musculus) (UniProt Q8R4B8); experiment: Inhibition of NLRP3 inflammasome in LPS-primed C57BL/6 mouse bone marrow derived macrophages assessed as reduction in ATP-induced pyroptosis at 1 to 100 uM preincubated for 1 hr followed by stimulation with ATP measured after 30 mins by LDH release assay
How it was run: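 LPS-primed (1 µg/mL, 3 h) C57BL/6 bone marrow macrophages were treated with compound or vehicle for 1 h, then given ATP (5 mM, 30 min). LDH in the medium was measured and expressed as percent of total cellular LDH.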

| SMILES | CC50 at 72 h [1] [µM] | K [6] [M⁻¹ s⁻¹] | inhibition [7] | viability at 72 h, 100 µM [8] [%] | inhibition [9] [%] | Drug metabolism [6] | inhibition [10] | inhibition [11] | other results |
| --- | --- | --- | --- | --- | --- | --- | --- | --- | --- |
| Cc1ccc(S(=O)(=O)/C=C/C#N)cc1 | 1.5 | – | – | – | – | – | – | – | inhibition [2]: Active; inhibition [3]: Active; inhibition [4]: Active; inhibition [5]: Active |
| C=C(C(=O)OCC)C(OC(C)=O)c1ccccc1Cl (configuration not stated) | 33.3 | 56.2 | – | – | – | – | – | – | – |
| CC(Cc1ccccc1Cl)C(=O)O (configuration not stated) | > 100 | – | 15% | 98.7 | 5.2 | Metabolite not detected | inactive | – | – |
| C=C(C(=O)OCC)C(O)c1ccc(Cl)cc1Cl (configuration not stated) | 68.3 | 1.34 | 35% | – | 74.4 | – | 19% | Dose-dependent effect | – |
| C=C(Cc1ccccc1Cl)C(=O)O | > 100 | – | 44% | 102 | 35.8 | Metabolite not detected | 22% | Dose-dependent effect | remaining at 2 h, 100 µM [12]: > 99%; Drug metabolism [13]: Metabolite_Detected |
| CCOC(=O)C(C)Cc1ccccc1Cl (configuration not stated) | > 100 | – | 12% | 86.1 | 3.8 | Metabolite not detected | inactive | Dose-dependent effect | inhibition [14]: inactive; inhibition [15]: 10% |
| C=C(C(=O)OCC)C(OCCC(=O)OCC)c1ccc(Cl)cc1Cl (configuration not stated) | > 100 | 0.292 | – | 87.7 | – | – | 10% | – | – |
| O=[N+]([O-])/C=C/c1ccc2c(c1)OCO2 | 3.2 | 2.5 | – | – | – | – | – | – | – |
| C=C(C(=O)OCC)C(O)c1ccccc1Cl (configuration not stated) | 65 | 0.824 | 72% | – | 80.9 | – | 32% | Dose-dependent effect | fraction unbound at 5 min [16]: 0.35 |
| C=C(C(=O)OCC)C(OC)c1ccccc1Cl (configuration not stated) | > 100 | 1.6 | 60% | 78.1 | 37.2 | – | 24% | Dose-dependent effect | – |
| CCOC(=O)C1=CCOC1c1ccccc1Cl (configuration not stated) | – | 8.18 | – | – | – | – | – | Dose-dependent effect | – |
| C=C(C(=O)O)C(O)c1ccc(Cl)cc1Cl (configuration not stated) | > 100 | – | 43% | 88.1 | 40.2 | Metabolite not detected | 11% | Dose-dependent effect | – |
| C=C(C(=O)O)C(O)c1ccccc1Cl (configuration not stated) | > 100 | – | 69% | 80.7 | – | Metabolite not detected | 21% | Dose-dependent effect | – |
| COC(=O)/C=C/C(=O)OC [DIMETHYL FUMARATE] | 95.5 | 39 | inactive | – | 65.2 | – | inactive | – | inhibition [17]: Active; inhibition [18]: Active; inhibition [19]: Active; inhibition [20]: Active |
| C=C(C(=O)OCC)C(OCCC(=O)OCC)c1ccccc1Cl (configuration not stated) | > 100 | 0.734 | 56% | 95.7 | – | – | 27% | Dose-dependent effect | – |
